ChEMBL document CHEMBL4024771, “Optimization of Orally Bioavailable Enhancer of Zeste Homolog 2 (EZH2) Inhibitors Using Ligand and Property-Based Design Strategies: Identification of Development Candidate …” (J Med Chem, 2018)
pIC50, pKi: −log10 of the molar value. Converted amounts (≈) assume the structure as drawn.

Assays:
[1] = molecular target: Histone-lysine N-methyltransferase EZH2 (Homo sapiens, UniProt Q15910); assay: Inhibition of EZH2 in human KARPAS422 cells assessed as reduction in H3K27me3 level after 72 hrs by ELISA
Sequence of Histone-lysine N-methyltransferase EZH2 (Homo sapiens, UniProt Q15910) (Q15910 whole entry): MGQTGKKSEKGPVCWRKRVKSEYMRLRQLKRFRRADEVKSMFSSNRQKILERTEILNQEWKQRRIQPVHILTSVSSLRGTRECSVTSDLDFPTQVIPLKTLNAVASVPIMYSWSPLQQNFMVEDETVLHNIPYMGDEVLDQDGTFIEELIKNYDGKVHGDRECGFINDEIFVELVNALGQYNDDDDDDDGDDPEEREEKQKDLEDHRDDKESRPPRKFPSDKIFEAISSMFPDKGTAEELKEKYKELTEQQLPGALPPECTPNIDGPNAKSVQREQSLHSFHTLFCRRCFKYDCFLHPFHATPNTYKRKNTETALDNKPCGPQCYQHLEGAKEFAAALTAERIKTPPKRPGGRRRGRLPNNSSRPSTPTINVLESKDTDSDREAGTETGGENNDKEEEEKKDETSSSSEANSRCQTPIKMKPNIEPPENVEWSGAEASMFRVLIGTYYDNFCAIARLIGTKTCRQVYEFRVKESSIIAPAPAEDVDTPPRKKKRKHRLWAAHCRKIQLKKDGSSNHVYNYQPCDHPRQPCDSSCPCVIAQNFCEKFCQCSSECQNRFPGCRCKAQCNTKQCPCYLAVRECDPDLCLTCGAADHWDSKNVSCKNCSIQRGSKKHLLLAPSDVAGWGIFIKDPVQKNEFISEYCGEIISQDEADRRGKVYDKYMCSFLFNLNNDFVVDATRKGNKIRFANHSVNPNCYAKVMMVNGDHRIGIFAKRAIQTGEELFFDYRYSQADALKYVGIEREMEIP

[2] = molecular target: Histone-lysine N-methyltransferase EZH2 (Homo sapiens, UniProt Q15910, Y641N); assay: Inhibition of EZH2 Y641N mutant (unknown origin) using oligonucleosomes as substrate after 60 mins in presence of [3H]SAM by scintillation counting analysis
Sequence of Histone-lysine N-methyltransferase EZH2 (Homo sapiens, UniProt Q15910, Y641N) (Q15910 whole entry Y641N): as the sequence (Q15910 whole entry) above, with Y641N counted along it

KARPAS-422 = assay: Antiproliferative activity against human KARPAS422 cells after 72 hrs by resazurin assay; format: functional, cell-based
[3] = Intrinsic clearance in human liver microsomes assessed per mg protein at 1 uM preincubated for 10 mins followed by NADPH addition measured after 45 mins by LC-MS/MS analysis; format: ADME, microsome; details: liver microsomes, read-out: CLH
Method in brief: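 Test compound (1 μM) with pooled liver microsomes (0.8 mg/mL protein) in 100 mM potassium phosphate pH 7.4, 10 min preincubation, started with 2 mM NADPH, 45 min at 37 °C, in triplicate. Samples quenched with cold methanol containing buspirone internal standard, analysed by LC−MS/MS. CLint derived from t1/2 of parent loss (log-linear slope).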

[4] = Kinetic solubility of the compound; format: physicochemical; details: for solubility kinetic: read-out: Kinetic_solubility
[5] = Passive permeability in MDCK cells at 2 uM after 90 mins by LC-MS/MS analysis; format: ADME, cell-based, Canis lupus familiaris; details: dog; for Papp at […], 2 µM: MDCK, read-out: permeability; for permeability: mdck, 2 µM
Method in brief: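 Low-efflux MDCK cells (MDCK-LE) on 96-well inserts, used on day 4. Monodirectional transport of 2 μM drug in transport buffer with 0.1% DMSO at 37 °C. Donor and receiver sampled at 0 and 90 min for LC−MS/MS. Donor pH 6.5 and 7.4, receiver pH 7.4.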

[6] = Lipophilicity, log D of the compound at pH 7.4; details: buffer

SMILES	pIC50 [1]	pKi [2]	pIC50 (KARPAS-422; Homo sapiens, KARPAS-422, 72 h)	microsomal CLint at 1 µM [3]	solubility kinetic [4]	Papp at […], 2 µM [5]	logD ([6]; pH 7.4, logD)	pIC50 (KARPAS-422; karpas-422)	Kinetic_solubility [4]	permeability [5]	logD ([6]; pH 7.4)
COc1cc(C)[nH]c(=O)c1CN1CCc2c(Cl)cc(-c3c(C)noc3C)c(Cl)c2C1=O	8.10	9.82	7.57	70 µL/min/mg	384 µM (≈ 178 µg/mL)	11 ×10⁻⁶ cm/s	2.7				
COC(c1cc(Cl)c2c(c1Cl)C(=O)N(Cc1c(C)cc(C)[nH]c1=O)CC2)C1CCN(C2COC2)CC1 (single isomer, unassigned; (-))	5.88	6.28		78.3 µL/min/mg				5.65	519 µM	7.9 ×10⁻⁶ cm/s	2.8
CCC(OC)c1cc(Cl)c2c(c1Cl)C(=O)N(Cc1c(C)cc(C)[nH]c1=O)CC2 (single isomer, unassigned; (-))	7.19	8.10	6.57	119 µL/min/mg	44 µM (≈ 18.6 µg/mL)					13.5 ×10⁻⁶ cm/s	
Cc1cc(C)c(CN2CCc3c(Cl)cc([C@H](CO)[C@H]4CCOC4)c(Cl)c3C2=O)c(=O)[nH]1	8.00	9.62	7.82	21.3 µL/min/mg	570 µM (≈ 265 µg/mL)	2.9 ×10⁻⁶ cm/s	2				
Cc1cc(C)c(CN2CCc3c(Cl)cc([C@H](CO)[C@@H]4CCCO4)c(Cl)c3C2=O)c(=O)[nH]1	7.39	8.00	7.24	37.6 µL/min/mg	400 µM (≈ 186 µg/mL)	14.6 ×10⁻⁶ cm/s	2.4				
Cc1cc(C)c(CN2CCc3c(Cl)cc(C(CO)C4CCOC4)c(Cl)c3C2=O)c(=O)[nH]1 (stereo in doubt)	5.99	6.82		20 µL/min/mg	522 µM (≈ 243 µg/mL)			5.98		2.7 ×10⁻⁶ cm/s	
Cc1cc(C)c(CN2CCc3c(Cl)cc([C@@H](C)CO)c(Cl)c3C2=O)c(=O)[nH]1	5.98	6.59	5.82	12.4 µL/min/mg	143 µM (≈ 58.5 µg/mL)	15 ×10⁻⁶ cm/s	2.5				
COc1cc(C)[nH]c(=O)c1CN1CCc2c(Cl)cc([C@@H](O)C3COC3)c(Cl)c2C1=O	< 4.49	5.82	4.97	< 7 µL/min/mg	582 µM (≈ 264 µg/mL)	1.2 ×10⁻⁶ cm/s	1.3				
COc1cc(C)[nH]c(=O)c1CN1CCc2c(Cl)cc([C@@H](OC)C3COC3)c(Cl)c2C1=O	7.12	7.80	6.33	17 µL/min/mg	543 µM (≈ 254 µg/mL)	6.8 ×10⁻⁶ cm/s	1.6				
COc1cc(C)[nH]c(=O)c1CN1CCc2c(Cl)cc([C@H](O)C3COC3)c(Cl)c2C1=O	7.00	8.82	6.97	< 8 µL/min/mg	234 µM (≈ 106 µg/mL)	0.7 ×10⁻⁶ cm/s	1.4				
Cc1cc(C)c(CN2CCc3c(Cl)cc(C(CO)C4CCOCC4)c(Cl)c3C2=O)c(=O)[nH]1 (stereo in doubt; (+)-8b)	4.83	5.49		34.7 µL/min/mg	496 µM (≈ 238 µg/mL)			5.36		2.9 ×10⁻⁶ cm/s	
COC(c1cc(Cl)c2c(c1Cl)C(=O)N(Cc1c(C)cc(C)[nH]c1=O)CC2)C1CCN(C(=O)CO)CC1 (single isomer, unassigned; (-))	6.13	7.15		23 µL/min/mg				5.50	513 µM	7.1 ×10⁻⁶ cm/s	2.3
COC(c1cc(Cl)c2c(c1Cl)C(=O)N(Cc1c(C)cc(C)[nH]c1=O)CC2)C1CCOC1 (single isomer, unassigned; (-))	5.96	6.89		136 µL/min/mg	415 µM (≈ 193 µg/mL)			6.76		18.4 ×10⁻⁶ cm/s	
Cc1cc(C)c(CN2CCc3c(Cl)cc(C(CO)c4ccon4)c(Cl)c3C2=O)c(=O)[nH]1 (stereo in doubt; (-)-21b)				22.7 µL/min/mg				5.60	481 µM	8.6 ×10⁻⁶ cm/s	
Cc1cc(C)c(CN2CCc3c(Cl)cc([C@@H](CO)[C@H]4CCCO4)c(Cl)c3C2=O)c(=O)[nH]1	5.99	6.96	6.27	43 µL/min/mg	576 µM (≈ 268 µg/mL)	8.5 ×10⁻⁶ cm/s	2.5				
COC(c1cc(Cl)c2c(c1Cl)C(=O)N(Cc1c(C)cc(C)[nH]c1=O)CC2)C1CCOCC1 (single isomer, unassigned; (-))	5.84	6.51		130 µL/min/mg				5.94	57.2 µM	16.5 ×10⁻⁶ cm/s	3.5
Cc1cc(C)c(CN2CCc3c(Cl)cc([C@H](CO)[C@H]4CCCO4)c(Cl)c3C2=O)c(=O)[nH]1	7.40	8.10	7.20	51.6 µL/min/mg	430 µM (≈ 200 µg/mL)	4.1 ×10⁻⁶ cm/s	2.1				
COC(C)c1cc(Cl)c2c(c1Cl)C(=O)N(Cc1c(C)cc(C)[nH]c1=O)CC2 (single isomer, unassigned; (+))				190 µL/min/mg	49 µM (≈ 20.1 µg/mL)			6.16		37.6 ×10⁻⁶ cm/s	3.4
COC(c1cc(Cl)c2c(c1Cl)C(=O)N(Cc1c(C)cc(C)[nH]c1=O)CC2)C1CCN(C(C)=O)CC1 (single isomer, unassigned; (-))				50.3 µL/min/mg				5.79	498 µM	8.1 ×10⁻⁶ cm/s	
